The values below come from ChEMBL document CHEMBL1136377, “2,4-disubstituted pyrimidines: a novel class of KDR kinase inhibitors” (Bioorg Med Chem Lett, 2003).

Data set [1] has as its target T1, Vascular endothelial growth factor receptor 2 (Homo sapiens, UniProt P35968). In words: Biochemical inhibition of phosphorylation of a poly-Glu/Tyr (4:1) peptide substrate by isolated vascular endothelial growth factor receptor 2 (cloned and expressed as a GST-fusion protein).
For data set [2], the target named is T2, Vascular endothelial growth factor receptor (Homo sapiens, UniProt P17948+P35916+P35968). As to the kind of experiment: Inhibition of VEGFstimulated mitogenesis in human umbilical vein endothelial cells. The conditions noted are these: endothelial cell. It is filed as functional, cell-based.
For data set [3], the target named is T2, Vascular endothelial growth factor receptor. As to the kind of experiment: Inhibition of VEGFstimulated mitogenesis in human umbilical vein endothelial cells. It is filed as functional, cell-based. The conditions noted are these: endothelial cell.
Data set [4] concerns the target VEGF-receptor 2 and Fibroblast growth factor receptor 1 (Homo sapiens) (UniProt P35968+P11362). In words: Selectivity for VEGF-receptor 2 (KDR) over FGF-receptor 1. It counts as protein assay.
Data set [5] addresses VEGF-receptor 2 and Fibroblast growth factor receptor 2 (Homo sapiens) (UniProt P35968+P21802). As to the kind of experiment: Selectivity for VEGF-receptor 2 (KDR) over FGF-receptor 2. It counts as protein assay.
Data set [6] deals with Vascular endothelial growth factor receptor 1 and 2 (Flt-1 and KDR) (Homo sapiens) (UniProt P17948+P35968). As to the kind of experiment: Selectivity for VEGF-receptor 2 (KDR) over VEGF-receptor 1 (FLT-1). It counts as protein assay.
Data set [7] has as its target Vascular endothelial growth factor receptor 2 and 3 (KDR and Flt-4) (Homo sapiens) (UniProt P35916+P35968). As to the kind of experiment: Selectivity for VEGF-receptor 2 (KDR) over VEGF-receptor 3 (FLT-4). It is filed as protein assay.
The target in data set [8] is VEGF-receptor 2 and PDGF-receptor beta (KDR and PDGFR beta) (Homo sapiens) (UniProt P09619+P35968). In words: Selectivity for VEGF-receptor 2 (KDR) over PDGF-receptor beta. It is filed as protein assay.
The target of data set [9] is VEGF-receptor 2 and tyrosine-protein kinase SRC (Homo sapiens) (UniProt P12931+P35968). In words: Selectivity for VEGF-receptor (KDR) over c-SRC. It is filed as protein assay.
Data set [10] addresses T1, Vascular endothelial growth factor receptor 2. In words: Biochemical inhibition of phosphorylation of a poly-Glu/Tyr (4:1) peptide substrate by isolated vascular endothelial growth factor receptor 2 (cloned and expressed as a GST-fusion protein).
A short description of data set [11]: Volume distribution constant was determined. It is filed as ADME, organism-based, Canis lupus familiaris. Conditions: dog, in vivo; read-out: Vdss.
A short description of data set [12]: Half life period was determined. It counts as ADME, organism-based, Canis lupus familiaris. Conditions: dog, in vivo.
Data set [13] in a line: Plasma clearance was determined. It is filed as ADME, organism-based, Canis lupus familiaris. Conditions: dog.
Data set [14] can be described thus: Partition coefficient (logP). It is filed as physicochemical. Conditions: octanol/water. The method, boiled down: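 Partition coefficient measured by HPLC analysis of an octanol/phosphate buffer (pH 7.4) system.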
The target in data set [15] is T2, Vascular endothelial growth factor receptor. As to the kind of experiment: Inhibition of VEGF-stimulated mitogenesis in human umbilical vein endothelial cells at 500 nM. It is filed as functional, cell-based. The conditions noted are these: Endothelial cell.

Sequence of VEGF-receptor 2 and tyrosine-protein kinase SRC (Homo sapiens) (P12931 whole entry, looked up, the tested form may be a part): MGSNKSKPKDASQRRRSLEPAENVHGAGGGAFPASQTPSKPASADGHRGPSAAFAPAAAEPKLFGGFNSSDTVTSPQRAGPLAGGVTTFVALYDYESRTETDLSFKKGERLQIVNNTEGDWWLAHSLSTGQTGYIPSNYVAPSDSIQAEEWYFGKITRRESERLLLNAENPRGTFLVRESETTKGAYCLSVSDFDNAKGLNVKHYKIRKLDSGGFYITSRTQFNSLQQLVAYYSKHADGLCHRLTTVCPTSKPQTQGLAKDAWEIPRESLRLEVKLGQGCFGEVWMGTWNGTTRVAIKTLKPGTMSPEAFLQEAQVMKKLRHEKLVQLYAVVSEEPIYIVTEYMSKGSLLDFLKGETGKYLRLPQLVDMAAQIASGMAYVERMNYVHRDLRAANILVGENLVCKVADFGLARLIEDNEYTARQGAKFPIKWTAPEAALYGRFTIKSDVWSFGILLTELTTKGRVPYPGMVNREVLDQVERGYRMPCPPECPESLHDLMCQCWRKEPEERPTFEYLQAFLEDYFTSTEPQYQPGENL
Sequence of VEGF-receptor 2 and tyrosine-protein kinase SRC (Homo sapiens) (P35968 whole entry, looked up, the tested form may be a part): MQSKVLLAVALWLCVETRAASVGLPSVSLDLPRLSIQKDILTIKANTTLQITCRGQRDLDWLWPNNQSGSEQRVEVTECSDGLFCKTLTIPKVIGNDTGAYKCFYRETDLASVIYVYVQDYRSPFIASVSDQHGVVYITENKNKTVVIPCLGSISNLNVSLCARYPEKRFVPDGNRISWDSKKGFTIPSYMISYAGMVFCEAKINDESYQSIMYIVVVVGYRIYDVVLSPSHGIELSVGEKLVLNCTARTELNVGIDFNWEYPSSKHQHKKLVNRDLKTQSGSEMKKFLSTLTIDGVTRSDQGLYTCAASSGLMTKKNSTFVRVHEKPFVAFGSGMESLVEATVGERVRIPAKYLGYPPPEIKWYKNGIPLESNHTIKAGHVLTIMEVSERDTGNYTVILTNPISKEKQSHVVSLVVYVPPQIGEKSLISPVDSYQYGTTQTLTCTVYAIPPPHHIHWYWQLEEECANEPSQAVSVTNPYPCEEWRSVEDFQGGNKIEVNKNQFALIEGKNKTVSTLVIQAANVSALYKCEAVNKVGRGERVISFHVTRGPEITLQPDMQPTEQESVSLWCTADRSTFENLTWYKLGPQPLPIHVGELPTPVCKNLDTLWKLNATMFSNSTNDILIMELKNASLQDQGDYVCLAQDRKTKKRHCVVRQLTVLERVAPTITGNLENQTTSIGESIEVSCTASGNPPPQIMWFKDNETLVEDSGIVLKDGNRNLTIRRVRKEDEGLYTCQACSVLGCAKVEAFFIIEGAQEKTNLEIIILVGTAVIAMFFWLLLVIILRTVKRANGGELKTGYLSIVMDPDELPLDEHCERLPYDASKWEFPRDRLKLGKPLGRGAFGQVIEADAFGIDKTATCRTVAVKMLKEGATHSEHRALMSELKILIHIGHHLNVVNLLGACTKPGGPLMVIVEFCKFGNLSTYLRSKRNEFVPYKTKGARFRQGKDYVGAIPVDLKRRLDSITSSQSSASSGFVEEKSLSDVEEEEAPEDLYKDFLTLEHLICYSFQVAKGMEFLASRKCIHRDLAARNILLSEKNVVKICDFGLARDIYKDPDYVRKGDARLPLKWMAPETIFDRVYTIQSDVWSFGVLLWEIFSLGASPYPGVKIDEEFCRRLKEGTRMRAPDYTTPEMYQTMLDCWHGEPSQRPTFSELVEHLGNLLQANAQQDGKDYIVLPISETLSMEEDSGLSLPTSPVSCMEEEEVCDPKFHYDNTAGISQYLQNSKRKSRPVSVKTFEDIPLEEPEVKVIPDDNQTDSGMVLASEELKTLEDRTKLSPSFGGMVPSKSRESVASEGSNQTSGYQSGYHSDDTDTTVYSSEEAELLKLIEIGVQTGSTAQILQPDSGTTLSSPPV
T1 sequence (P35968 whole entry, the tested form may be a part): as the sequence (P35968 whole entry, looked up, the tested form may be a part) above

On to `Cc1cc(C)cc(Nc2cc(-n3ccnc3-c3ccccc3)ccn2)c1`, for which the IC50 in [1] came to 892 nM.
In data set [1], `Cc1cc(C)cc(Nc2cc(-n3ccnc3-c3ccccc3)ncn2)c1` had a concentration for half-maximal inhibition (IC50) of 1810 nM.
For the compound `COc1ccccc1Nc1nccc(-n2ccnc2-c2ccccc2)n1`, the IC50 in data set [1] stood at 289 nM.
In the case of `CC(=O)N1CCN(Cc2cc(C)cc(Nc3nccc(-n4ccnc4-c4ccccc4)n3)c2)CC1`, the IC50 in data set [2] was found to be 396 nM; in data set [1] it was 32 nM.
With `c1ccc(-c2nccn2-c2ccnc(Nc3ccccn3)n2)cc1`, 6830 nM corresponded to half-maximal inhibition in data set [1] (IC50).
In the case of `COc1cc(Nc2nccc(-n3ccnc3-c3ccccc3)n2)cc(OC)c1`, the IC50 in data set [2] turned out to be 22 nM; in data set [1], 5 nM.
Turning to `Cc1cccc(Nc2nccc(-n3ccnc3-c3ccccc3)n2)c1`, the IC50 was found to be 151 nM in [3] and 18 nM in [1]. In addition, the Selectivity in [4] worked out at 1020; in data set [5], 686; in data set [6] it was 103; in data set [7], 13; in data set [8], 22; in data set [9] it was 11.
As to `Cc1cc(CO)cc(Nc2nccc(-n3ccnc3-c3ccccc3)n2)c1`, the values for the IC50 in [2] and in data set [10] were 23 nM and 9 nM, respectively.
In turn, `Clc1cc(Cl)cc(Nc2nccc(-n3ccnc3-c3ccccc3)n2)c1` showed a half-inhibitory concentration (IC50) in data set [1] of 26 nM.
For `COc1cc(Nc2nccc(-n3ccnc3-c3ccccc3)n2)cc(C(F)(F)F)c1`, in data set [1], the half-maximal inhibitory concentration (IC50) is 19000 nM.
On the same count and under the same terms, under `FC(F)(F)c1cc(Nc2nccc(-n3ccnc3-c3ccccc3)n2)cc(C(F)(F)F)c1` stands 77 nM; under `Cc1ccc(Nc2nccc(-n3ccnc3-c3ccccc3)n2)cc1`, 279 nM.
Compound `Cc1ccccc1Nc1nccc(-n2ccnc2-c2ccccc2)n1` had a half-maximal inhibitory concentration (IC50) in [1] of 3080 nM.
Consider `c1ccc(-c2nccn2-c2ccnc(Nc3cccnc3)n2)cc1`, for which the IC50 in data set [1] stood at 340 nM.
Take `FC(F)(F)c1cccc(Nc2nccc(-n3ccnc3-c3ccccc3)n2)c1`: the IC50 in [2] was determined as 303 nM; in data set [1] it was 10 nM.
Regarding `Cc1cc(Nc2nccc(-n3ccnc3-c3ccccc3)n2)cc(C(F)(F)F)c1`, the IC50 was 26 nM in data set [2] and 5 nM in data set [1].
On to `Clc1cccc(Nc2nccc(-n3ccnc3-c3ccccc3)n2)c1`, for which half-maximal inhibition in data set [1] (IC50) was put at 25 nM.
For `COc1ccc(Nc2nccc(-n3ccnc3-c3ccccc3)n2)cc1`, the IC50 in data set [1] was 392 nM.
On to `Cc1cc(C)cc(Nc2nccc(-n3cc(C)nc3-c3ccccc3)n2)c1`, for which the IC50 in data set [1] was determined as 450 nM.
For the compound `Cc1cc(C)cc(Nc2nccc(-n3ccnc3-c3ccccc3)n2)c1`, in data set [11], the Vd is 1.11 L/kg. In addition, the half-life in [12] is 42.6 min. Further, the clearance in data set [13] stood at 30.1 mL/min/kg. The logP in data set [14] came to 3.74. Moreover, the IC50 in data set [3] was found to be 19 nM; in [1], 6 nM. Also, the Selectivity in data set [4] was 606; in data set [5], 261; in [6], 30; in data set [7], 5; in [8] it was 6; in data set [9], 10.
`COc1cccc(Nc2nccc(-n3ccnc3-c3ccccc3)n2)c1`: the IC50 in [2] stood at 88 nM; in [1], 20 nM.
In [1], `[O-][n+]1cccc(Nc2nccc(-n3ccnc3-c3ccccc3)n2)c1` had an IC50 of 3570 nM. This lies in the single-digit micromolar range.
As to `c1ccc(-c2nccn2-c2ccnc(Nc3ccncc3)n2)cc1`, the IC50 in data set [1] is 273 nM.
Consider `c1ccc(Nc2nccc(-n3ccnc3-c3ccccc3)n2)cc1`, for which the inhibition in data set [15] worked out at 8%. The same compound displayed an IC50 in [1] of 105 nM. Further, the Selectivity in data set [4] was 295; in [6], 13; in [7], 5; in data set [9] it was 11.

As a reminder, the IC50 is the concentration needed to halve the response being measured. Lower therefore signals greater potency. By half-life is commonly meant how long it takes for the measured level to halve. A higher half-life goes with slow decline. In general, clearance refers to a measure of how efficiently the substance is removed, as volume per time. Higher therefore signals efficient removal. As a reminder, the logP is the decadic logarithm of the partition coefficient of the neutral form, usually between octanol and water. A higher logP goes with higher lipophilicity. In general, inhibition refers to the change of the read-out against control, counted positive when it falls. A lower inhibition goes with a weak effect.
